Experimental data: ChEMBL document CHEMBL4715736, “Identification of anticancer agents based on the thieno[2,3-b]pyridine and 1H-pyrazole molecular scaffolds” (2016)

Experiments:
Format in all cases: functional
K562 [1] = test: Growth inhibition of human K562 cells assessed as cell growth at 0.01 uM incubated for 48 hrs by sulforhodamine B assay relative to control; conditions: read-out: Activity
NCI-H460 = test: Growth inhibition of human NCI-H460 cells assessed as cell growth at 0.01 uM incubated for 48 hrs by sulforhodamine B assay relative to control; conditions: read-out: Activity
SF-268 = test: Growth inhibition of human SF-268 cells assessed as cell growth at 0.01 uM incubated for 48 hrs by sulforhodamine B assay relative to control; conditions: read-out: Activity
Malme-3M = test: Growth inhibition of human Malme-3M cells assessed as cell growth at 0.01 uM incubated for 48 hrs by sulforhodamine B assay relative to control; conditions: read-out: Activity
OVCAR-5 [2] = test: Growth inhibition of human OVCAR-5 cells assessed as cell growth at 0.01 uM incubated for 48 hrs by sulforhodamine B assay relative to control; conditions: read-out: Activity
ACHN [3] = test: Growth inhibition of human ACHN cells assessed as cell growth at 0.01 uM incubated for 48 hrs by sulforhodamine B assay relative to control; conditions: read-out: Activity
SN12C [4] = test: Growth inhibition of human SN12C cells assessed as cell growth at 0.01 uM incubated for 48 hrs by sulforhodamine B assay relative to control; conditions: read-out: Activity
K562 [5] = test: Growth inhibition of human K562 cells assessed as cell growth at 0.1 uM incubated for 48 hrs by sulforhodamine B assay relative to control; conditions: read-out: Activity
COLO 205 [6] = test: Growth inhibition of human COLO 205 cells assessed as cell growth at 0.1 uM incubated for 48 hrs by sulforhodamine B assay relative to control; conditions: read-out: Activity
Outline: (§1)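 NCI Developmental Therapeutics Program NCI60 panel. Compounds that were active in the 10 µM one-dose screen went on to dose–response testing. Growth at each concentration is expressed relative to untreated control (100%). GI50 (concentration giving 50% of maximal inhibition of proliferation) and TGI (concentration giving total growth inhibition) were derived from the curves.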

HCC 2998 = test: Growth inhibition of human HCC 2998 cells assessed as cell growth at 0.1 uM incubated for 48 hrs by sulforhodamine B assay relative to control; conditions: read-out: Activity; outline: as §1
UACC-62 [7] = test: Growth inhibition of human UACC-62 cells assessed as cell growth at 0.1 uM incubated for 48 hrs by sulforhodamine B assay relative to control; conditions: read-out: Activity
IGROV-1 = test: Growth inhibition of human IGROV-1 cells assessed as cell growth at 0.1 uM incubated for 48 hrs by sulforhodamine B assay relative to control; conditions: read-out: Activity
OVCAR-5 [8] = test: Growth inhibition of human OVCAR-5 cells assessed as cell growth at 0.1 uM incubated for 48 hrs by sulforhodamine B assay relative to control; conditions: read-out: Activity
SK-OV-3 [9] = test: Growth inhibition of human SK-OV-3 cells assessed as cell growth at 0.1 uM incubated for 48 hrs by sulforhodamine B assay relative to control; conditions: read-out: Activity
A498 = test: Growth inhibition of human A498 cells assessed as cell growth at 0.1 uM incubated for 48 hrs by sulforhodamine B assay relative to control; conditions: read-out: Activity; outline: as §1
SNB-19 [10] = test: Growth inhibition of human SNB-19 cells assessed as cell growth at 1 uM incubated for 48 hrs by sulforhodamine B assay relative to control; conditions: read-out: Activity
MDA-MB-435 [11] = test: Growth inhibition of human MDA-MB-435 cells assessed as cell growth at 1 uM incubated for 48 hrs by sulforhodamine B assay relative to control; conditions: read-out: Activity
UACC-257 = test: Growth inhibition of human UACC-257 cells assessed as cell growth at 1 uM incubated for 48 hrs by sulforhodamine B assay relative to control; conditions: read-out: Activity
UACC-62 [12] = test: Growth inhibition of human UACC-62 cells assessed as cell growth at 1 uM incubated for 48 hrs by sulforhodamine B assay relative to control; conditions: read-out: Activity
SN12C [13] = test: Growth inhibition of human SN12C cells assessed as cell growth at 1 uM incubated for 48 hrs by sulforhodamine B assay relative to control; conditions: read-out: Activity
TK-10 = test: Growth inhibition of human TK-10 cells assessed as cell growth at 1 uM incubated for 48 hrs by sulforhodamine B assay relative to control; conditions: read-out: Activity
PC-3 = test: Growth inhibition of human PC-3 cells assessed as cell growth at 1 uM incubated for 48 hrs by sulforhodamine B assay relative to control; conditions: read-out: Activity
HOP-62 = test: Growth inhibition of human HOP-62 cells assessed as cell growth at 100 uM incubated for 48 hrs by sulforhodamine B assay relative to control; conditions: read-out: Activity
COLO 205 [14] = test: Growth inhibition of human COLO 205 cells assessed as cell growth at 100 uM incubated for 48 hrs by sulforhodamine B assay relative to control; conditions: read-out: Activity; outline: as §1
HCT-116 [15] = test: Growth inhibition of human HCT-116 cells assessed as cell growth at 100 uM incubated for 48 hrs by sulforhodamine B assay relative to control; conditions: read-out: Activity
SNB-19 [16] = test: Growth inhibition of human SNB-19 cells assessed as cell growth at 100 uM incubated for 48 hrs by sulforhodamine B assay relative to control; conditions: read-out: Activity
SK-OV-3 [17] = test: Growth inhibition of human SK-OV-3 cells assessed as cell growth at 100 uM incubated for 48 hrs by sulforhodamine B assay relative to control; conditions: read-out: Activity
CAKI-1 = test: Growth inhibition of human CAKI-1 cells assessed as cell growth at 100 uM incubated for 48 hrs by sulforhodamine B assay relative to control; conditions: read-out: Activity; outline: as §1
CCRF-CEM = test: Growth inhibition of human CCRF-CEM cells incubated for 48 hrs by sulforhodamine B assay; outline: as §1
MOLT-4 = test: Growth inhibition of human MOLT-4 cells incubated for 48 hrs by sulforhodamine B assay
Outline: (§2)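 NCI60 panel at the NCI Developmental Therapeutics Program. Only compounds active in the 10 µM screen went to dose-response testing. GI50, the concentration giving 50% of maximal inhibition of proliferation, and TGI, the concentration giving total growth inhibition, were derived from the dose-response curves.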

HCT-116 [18] = test: Growth inhibition of human HCT-116 cells incubated for 48 hrs by sulforhodamine B assay; outline: as §2
MDA-MB-435 [19] = test: Growth inhibition of human MDA-MB-435 cells incubated for 48 hrs by sulforhodamine B assay; outline: as §2
OVCAR-3 = test: Growth inhibition of human OVCAR-3 cells incubated for 48 hrs by sulforhodamine B assay
Outline: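 NCI DTP 60-line human tumour panel. Dose-response curves were run only for ligands active in the initial 10 µM screen. GI50 (concentration giving 50% of maximal inhibition of proliferation) and TGI (concentration giving total growth inhibition) were derived from these curves.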

ACHN [20] = test: Growth inhibition of human ACHN cells incubated for 48 hrs by sulforhodamine B assay; outline: as §1
Hs-578T = test: Growth inhibition of human Hs-578T cells incubated for 48 hrs by sulforhodamine B assay; outline: as §2
[21] = read-out: LC50 (the source's name)

COc1cccc(NC(=O)c2sc3nc4c(cc3c2N)CN(Cc2ccccc2)CC4)c1
growth at 0.01 µM (K562 [1]): 106% | growth at 0.01 µM (NCI-H460): 101% | growth at 0.01 µM (SF-268): 99% | growth at 0.01 µM (Malme-3M): 97% | growth at 0.01 µM (OVCAR-5 [2]): 91% | growth at 0.01 µM (ACHN [3]): 97% | growth at 0.01 µM (SN12C [4]): 95% | growth at 0.1 µM (K562 [5]): 101% | growth at 0.1 µM (COLO 205 [6]): 98% | growth at 0.1 µM (HCC 2998): 98% | growth at 0.1 µM (UACC-62 [7]): 89% | growth at 0.1 µM (IGROV-1): 102% | growth at 0.1 µM (OVCAR-5 [8]): 95% | growth at 0.1 µM (SK-OV-3 [9]): 100% | growth at 0.1 µM (A498): 84% | growth at 1 µM (SNB-19 [10]): 82% | growth at 1 µM (MDA-MB-435 [11]): 4% | growth at 1 µM (UACC-257): 78% | growth at 1 µM (UACC-62 [12]): 58% | growth at 1 µM (SN12C [13]): 85% | growth at 1 µM (TK-10): 98% | growth at 1 µM (PC-3): 73% | growth at 100 µM (HOP-62): -71% | growth at 100 µM (COLO 205 [14]): -16% | growth at 100 µM (HCT-116 [15]): 2% | growth at 100 µM (SNB-19 [16]): 14% | growth at 100 µM (SK-OV-3 [17]): -66% | growth at 100 µM (CAKI-1): 11% | GI50 (CCRF-CEM): 29.5 µM | LC50 (CCRF-CEM): > 100 µM | TGI (CCRF-CEM): > 100 µM | GI50 (MOLT-4): 21.9 µM | TGI (MOLT-4): > 100 µM | CC50 (MOLT-4; [21]): > 100 µM | GI50 (HCT-116 [18]): 1.74 µM | LC50 (concentration killing 50% of cells) (HCT-116 [18]): > 100 µM | TGI (HCT-116 [18]): > 100 µM | GI50 (MDA-MB-435 [19]): 0.296 µM | TGI (MDA-MB-435 [19]): 11 µM | CC50 (MDA-MB-435 [19]; [21]): 49 µM | GI50 (OVCAR-3): 7.53 µM | TGI (OVCAR-3): 26.9 µM | CC50 (OVCAR-3; [21]): 79.8 µM | GI50 (ACHN [20]): 3.46 µM | TGI (ACHN [20]): 64.5 µM | CC50 (ACHN [20]; [21]): > 100 µM | GI50 (Hs-578T): 2.14 µM | TGI (Hs-578T): 23 µM | CC50 (Hs-578T; [21]): > 100 µM
